# According to PubChem BioAssay AID651999 (Sanford-Burnham Center for Chemical Genomics, 2013):
# The campaign covered roughly 360,000 compounds. About 1,400 (0.39%) were called active. The sample holds actives, similar compounds and a random draw of the others, so the mix is not that of the screen. Values without a mark were called inactive.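 Rule for the calls: active = pattern-corrected inhibition above about 35%, with an unprinted fluorescence ratio check between 0.5 and 1.5 (limit read from the data, passing the limit was not always enough); inactive = the rest.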
# Biological target: COP9 signalosome complex subunit 5 (Homo sapiens) (UniProt Q92905)
# Sequence (Q92905 whole entry, looked up, one chain of several): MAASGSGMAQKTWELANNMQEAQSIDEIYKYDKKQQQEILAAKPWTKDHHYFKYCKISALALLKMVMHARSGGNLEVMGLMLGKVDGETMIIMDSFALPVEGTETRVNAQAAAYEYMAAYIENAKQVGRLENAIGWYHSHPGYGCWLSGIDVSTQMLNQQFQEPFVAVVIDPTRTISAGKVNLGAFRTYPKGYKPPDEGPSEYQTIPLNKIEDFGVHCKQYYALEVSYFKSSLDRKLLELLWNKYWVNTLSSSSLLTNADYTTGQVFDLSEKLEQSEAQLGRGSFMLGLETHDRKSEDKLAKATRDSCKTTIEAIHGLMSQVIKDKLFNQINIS
# Assay: CSN5 deneddylase inhibitors on cullin-RING ligase – biochemical, fluorescence polarization, uHTS, primary screen (AID 651999);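 note: 0% = enzyme with substrate and 100% = substrate without enzyme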
# Conditions: Purified CSN, SCF-Nedd8-OG deneddylation, at 12.5 µM, stronger effect = higher value
# Summary of the method: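 test system = HEK293T-derived human Csn5 enzyme | amount = 0.24 nM Csn5 enzyme, final concentration | medium = Tris/NaCl/DTT buffer, pH 7.5 | schedule = 90 min reaction at room temperature | signal = FP | evaluation = inhibition of Csn5 cleavage, % | compound dosing = single dose of 12.5 µM compound with 0.25% DMSO | probe or stimulus = 10 nM SCFSkp2-Nedd8OG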
row,Compound,inhibition
1,CCNc1nc2[nH]c(=O)c3c(c2s1)OC(N)=C(C#N)C3c1cccs1 (stereo not given),7.11%
2,CCOCCc1c(O)[nH]c(=S)[nH]c1=O,-1.36%
3,CC(C)(C)c1ccc(CN2C(=O)CN=C(c3ccccc3)c3ccccc32)cc1,-0.66%
4,O=C1CC(=O)N(Cc2ccccc2)C(=O)N1CCCCCCN1C(=O)CC(=O)N(Cc2ccccc2)C1=O,81.1% (active)
5,O=C1N=c2ccccc2=C/C1=C\c1c(O)[nH]c(=S)[nH]c1=O,3.94%
6,COC(=O)C1=C(c2cc3ccccc3s2)C[C@@H]2CC[C@H]1N2C(=O)NC(C)C,4.07%
7,CCN1CCN(c2nc3c(c(=O)[nH]2)CCC3)CC1,2.3%
8,O=C(CN1CCCC1=O)NCCc1ccccc1,-4.34%
9,Cn1c(O)c(C=NCCN2CCNCC2)c(=O)n(C)c1=O,2.48%
10,C=CC12CN(C)[C@@H]3C4CO[C@H](C[C@H]41)[C@]1(C(=O)Nc4ccccc41)[C@@H]32 (stereo not given in full),6.32%
11,COc1ccc(N2C(=O)/C(=C/c3ccco3)C(=O)NC2=S)cc1,39.6% (active)
12,CC(=O)Nc1ccccc1C(=O)OCC(=O)c1cccc2ccccc12,-2.94%
13,COc1ccc(NC(=O)N2Cc3ccccc3-n3nncc3C2)cc1,1.89%
14,Cc1cccc(-n2c(O)c(/C=N/N3CCOCC3)c(=O)[nH]c2=S)c1,-0.17%
15,COc1ccccc1N=Nc1c(O)[nH]c(=S)[nH]c1=O,64.6% (active)
